Laboratory results from ChEMBL document CHEMBL3400122, “8-(3-chloro-4-methoxybenzyl)-8H-pyrido[2,3-d]pyrimidin-7-one derivatives as potent and selective phosphodiesterase 5 inhibitors” (Bioorg Med Chem Lett, 2015).

Legend:
[1] = Selectivity for bovine retina PDE6 to canine lung PDE5
Corpus cavernosum = assay: Relaxation effect on phenylephrine-induced contractile response in isolated rabbit corpus cavernosum; type: functional; details: Oryctolagus cuniculus
How it was run: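 Isolated rabbit corpus cavernosum strips in organ baths. High-KCl (120 mM) PSS contraction checked twice, then phenylephrine (5 × 10⁻⁶ M) gave a tonic contraction. Once stable, test compound (10⁻¹⁰–10⁻⁶ M) or vehicle added at 30 min intervals. EC30 derived from the logarithmic concentration–inhibition curve.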

[2] = biological target: cGMP-specific 3',5'-cyclic phosphodiesterase (Canis lupus familiaris, UniProt O77746); assay: Inhibition of canine lung PDE5 using [3H]cGMP incubated for 30 mins by scintillation analysis
How it was run: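 Radiolabeled nucleotide method using PDE5 isolated from canine lung. Started with [³H]cGMP plus unlabeled cGMP, 37 °C for 30 min, stopped by boiling 1.5 min. Crotalus atrox venom step at 37 °C for 30 min, column separation, eluate counted by scintillation.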

Structure (SMILES) | Selectivity ratio [1] | EC30 (Corpus cavernosum) [nM] | IC50 [2] [nM] | Ratio IC50 [1]
COc1ccc(Cn2c(=O)ccc3cnc(N4CCC[C@H]4CO)nc32)cc1Cl | 850 | 2.2 | 3.3 | 
COc1ccc(Cn2c(=O)cc(C)c3cnc(N4CCC[C@H]4CO)nc32)cc1Cl | 2300 | 0.85 | 0.86 | 
COc1ccc(CNc2nc(N3CCC[C@H]3CO)ncc2C(=O)c2cc(OC)c(OC)c(OC)c2)cc1Cl |  | > 100 | 0.21 | 5700
COc1ccc(CNc2nc(N3CCC[C@H]3CO)ncc2C(C)=O)cc1Cl |  |  | 5.2 | 
COc1ccc(CNc2nc(N3CCC[C@H]3CO)ncc2C(=O)c2ccccn2)cc1Cl |  |  | 12 | 
COc1ccc(CNc2nc(N3CCC[C@H]3CO)ncc2C=O)cc1Cl |  |  | 33 | 
COc1ccc(CNc2nc(N3CCC[C@H]3CO)ncc2C(=O)c2nccn2C)cc1Cl |  |  | 12 | 
COc1ccc(Cn2c(=O)cc(-c3ccccn3)c3cnc(N4CCC[C@H]4CO)nc32)cc1Cl | 1900 |  | 1.7 | 
COc1ccc(CNc2nc(N3CCC[C@H]3CO)ncc2C(=O)CCN2CCOCC2)cc1Cl |  |  | 2.9 | 
COc1ccc(Cn2c(=O)cc(CCN3CCOCC3)c3cnc(N4CCC[C@H]4CO)nc32)cc1Cl | 1600 | 8.6 | 0.98 | 
CCCc1nn(C)c2c(=O)[nH]c(-c3cc(S(=O)(=O)N4CCN(C)CC4)ccc3OCC)nc12 [SILDENAFIL] |  | 8.7 |  | 
COc1ccc(Cn2c(=O)cc(-c3nccn3C)c3cnc(N4CCC[C@H]4CO)nc32)cc1Cl |  |  | 7.2 | 
